Measured values from different studies.
Cell line: HEK293
Read-out: cell growth or viability

O=C(Nc1ccc(C(F)(F)F)nn1)c1cccc(C(F)(F)F)c1 has a CC50 of greater than 20 µM (resazurin; 48 h).
COc1ccc2c(c1)c(=O)c(C(=O)NN)cn2Cc1ccc(C)cc1 gave a CC50 of greater than 20 µM (resazurin; 48 h).
With O=C(Nc1ccc(Cl)c(Cl)c1)c1cccc(C(F)(F)F)c1 the CC50 was 10.1 µM (resazurin; 48 h).
The CC50 of COC1=CC2=[N+](C)CCc3c[nH]c(c32)C1=O is reported as 12.5 µM (MTT; 72 h).
For COc1ccc2c(c1)c(=O)c(C(=O)NN)cn2Cc1ccccc1, the CC50 was greater than 20 µM (resazurin; 48 h).
The CC50 of Cn1cc2c3c1C(=O)C(NCCc1ccc(O)cc1)=CC3=[N+](C)CC2 is reported as 0.23 µM (MTT; 72 h).
With O=C(Nc1cccc([N+](=O)[O-])c1)c1ccc(C(F)(F)F)cc1 the CC50 was greater than 20 µM (resazurin; 48 h).
The CC50 of O=C(N/N=C/c1ccc([N+](=O)[O-])o1)c1cn(Cc2ccccc2)c2ccc([N+](=O)[O-])cc2c1=O is reported as greater than 20 µM (resazurin; 48 h).
The CC50 of O=C(Nc1ccc(Br)nn1)c1cccc(F)c1 is reported as greater than 20 µM (resazurin; 48 h).
The CC50 of CC(C)C[C@H](NC(=O)[C@H](Cc1ccccc1)NC(=O)c1cnccn1)B(O)O is reported as 0.008 µM (resazurin; 48 h).
For CCCc1cc(=O)oc2cc(OCc3cc(=O)c(O)co3)ccc12, the viability was 97.9% (CCK-8; 12 µM, 24 h).
O=C1C=C2NCCc3c[nH]c(c32)C1=O gave a CC50 of 50 µM (MTT; 72 h).
The CC50 of O=C(Nc1cccc(C(F)(F)F)c1)c1cccc(C(F)(F)F)c1 is reported as 15.6 µM (resazurin; 48 h).
For O=C1C(NCCc2ccc(O)cc2)=CC2=NCCc3c[nH]c1c32, the CC50 was 3 µM (MTT; 72 h).
NNC(=O)c1cn(Cc2ccccc2)c2ccc(Oc3ccccc3)cc2c1=O gave a CC50 of greater than 20 µM (resazurin; 48 h).
